Measurements from paper PMC2292217 (The Journal of Experimental Medicine, 2008).

Key:
[1] = tested on: peritoneal MΦs (PMΦs); assay: MΦ activation assay: LPS/IFN-γ–induced inflammatory cytokine expression; type: cell-based, mouse (C57BL/6); details: for Antiinflammatory activity in the MΦ activation assay (in words): PMΦs, peptides 0.1 pM–100 nM, LPS/IFN-γ 15 h
[2] = tested on: ChemR23−/− PMΦs; assay: MΦ chemotaxis assay with ChemR23 KO MΦs; type: cell-based, mouse; details: MΦs from ChemR23−/− mice, 4 h migration
[3] = tested on: mice; details: cited from earlier work
[4] = tested on: C57Bl6/J mice; assay: Zymosan-induced peritonitis; type: in vivo, mouse; details: for Protection in vivo as judged by neutrophil and monocyte levels (in words): same dose and time as C15 (0.32 ng/kg i.p. 1 h before zymosan), 4 h
Outline: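 C57BL6/J mice received test peptide i.p. (8 pg/mouse, ∼0.32 ng/kg, in 500 μl) or PBS, either 1 h before or 2 h after 10 μg zymosan A i.p. Peritoneal lavage with PBS-3 mM EDTA was done at 2–48 h. Cells were counted, Fc-blocked, stained for 7/4 and Ly-6G, and typed by FACS: neutrophils 7/4high Ly-6Ghigh, monocytes 7/4high Ly-6Glow. Six to eight mice per treatment.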

[5] = tested on: ChemR23−/− PMΦs; assay: MΦ activation assay in MΦs from ChemR23−/− mice; type: cell-based, mouse; details: 0.1–1 pM, 1 h pretreatment, LPS/IFN-γ 15 h; ELISA
[6] = tested on: peritoneal MΦs (PMΦs); assay: MΦ chemotaxis assay; type: cell-based, mouse; details: 25 ng/ml, positive control, 4 h; mean ± SEM, n = 4 independent experiments
Outline: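 Bio-Gel-elicited peritoneal MΦs (4 × 10^5) from wild-type or ChemR23−/− mice were placed on 8-μm-pore membranes in RPMI/25 mM Hepes/0.1% BSA. They migrated 4 h toward test peptide, 25 ng/ml RANTES (positive control) or serum-free medium. For Gαi blockade, cells were pretreated 30 min with 200 ng/ml PTX. Migrated nuclei were formalin-fixed, DAPI-stained and imaged, with ≥3 replicate wells per treatment. Migration index = treatment threshold area ÷ serum-free area; n = 4 experiments.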

[7] = tested on: wild-type Bio-Gel–elicited peritoneal cells; assay: Calcium flux in wild-type cells; type: cell-based, mouse; details: Fura-PE3/AM
Outline: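 Cells from mice 4 d after Bio-Gel elicitation were suspended at 10^7 cells/ml in HBSS with CaCl2/MgCl, 0.5% BSA and 10 mM Hepes. They were loaded with 2 μM Fura-PE3/AM for 45 min at room temperature, then washed twice. 3 × 10^6 cells were added to prewarmed 37°C buffer in a cuvette. After at least 60 s, fluorescence was recorded at excitation 340/380 nm and emission 510 nm.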

[8] = tested on: Bio-Gel–elicited peritoneal cells from ChemR23 KO mice; assay: Calcium flux in ChemR23 KO cells; type: cell-based, mouse; details: Fura-PE3/AM
[9] = tested on: MΦs; assay: Cell viability, MTS assay; type: cell-based, mouse; details: MTS assay (Promega)
[10] = 0.32 ng/kg i.p. 1 h before zymosan, lavage fluid at 4 h
[11] = time course, 8 pg/mouse i.p. 1 h before zymosan, 4 h after zymosan, FACS
[12] = classically activated PMΦs, quantitative RT-PCR normalized to HPRT

## PHGYFLPGQFA [C11]
[1]
  Antiinflammatory activity in the MΦ activation assay (in words): devoid of antiinflammatory activity

## fMLP [reference compound]
[2]
  Chemotactic effect in ChemR23 KO MΦs (in words): unaffected

## C[C@@H]1C[C@H]2[C@@H]3CCC4=CC(=O)C=C[C@]4(C)[C@@]3(F)[C@@H](O)C[C@]2(C)[C@@]1(O)C(=O)CO [dexamethasone]
[3]; 30 μg/mouse (1.2 mg/kg)
  Suppression of monocyte and neutrophil influx: 50%

## GLFHDQAGPPAGYEF [C15-S]
[1]
  Antiinflammatory activity in the MΦ activation assay (in words): devoid of antiinflammatory activity
[4]
  Protection in vivo as judged by neutrophil and monocyte levels (in words): not protective

## FSRALRTK [C8]
[1]
  Antiinflammatory activity in the MΦ activation assay (in words): no detectable antiinflammatory activity

## AGEDPHGYALPGQAA [C15-M]
[1]
  Antiinflammatory activity in the MΦ activation assay (in words): devoid of antiinflammatory activity
[4]
  Protection in vivo as judged by neutrophil and monocyte levels (in words): not protective

## ELSETQRRSLQVALEEFHK [N19]
[1]
  Antiinflammatory activity in the MΦ activation assay (in words): devoid of antiinflammatory activity

## RALRTK [C6]
[1]
  Antiinflammatory activity in the MΦ activation assay (in words): no detectable antiinflammatory activity

## KPECTIKPNGRRRKCLACIK [M20]
[1]
  Antiinflammatory activity in the MΦ activation assay (in words): devoid of antiinflammatory activity

## AGEDPHGYFLPGQFA [C15]
[5]
  Suppression of proinflammatory mediator production by ChemR23 KO MΦs (in words): unable to suppress
[2]
  Chemotactic effect in ChemR23 KO MΦs (in words): completely ablated
[4]; 4 pg/mouse (∼0.16 ng/kg) i.p., 4 h after zymosan
  Effect at 4 pg/mouse (in words): significant antiinflammatory effects
[4]; 8 pg i.p. 2 h after zymosan, 4 h after zymosan
  Decrease in monocyte recruitment, C15 post-zymosan: 42%
[4]; 8 pg i.p. 2 h after zymosan, lavage 4 h after zymosan, zymosan alone 0.69 × 10^6
  Peritoneal monocyte levels, C15 post-zymosan: 0.42 × 10^6 cells
[4]; 8 pg i.p. 2 h after zymosan, lavage 4 h after zymosan, zymosan alone 1.9 × 10^6
  Peritoneal neutrophil numbers, C15 post-zymosan: 0.83 × 10^6 cells
[4]; [10]
  Reduction of peritoneal IL-1β expression: 67%
  Reduction of peritoneal IL-6 expression: 67%
  Reduction of peritoneal JE expression: 59%
  Reduction of peritoneal KC expression: 38%
  Reduction of peritoneal TNF-α expression: 51%
[4]; 2–4 h after zymosan, 8 pg/mouse i.p. pretreatment, zymosan alone 0.51 × 10^6
  Rate of monocyte influx: 0.18 × 10^6 cells/h
[4]; time course, 8 pg/mouse i.p. 1 h before zymosan
  Magnitude of peak neutrophilia relative to zymosan-challenged mice: ~50%
[4]; time course, 8 pg/mouse i.p. 1 h before zymosan, 2 h after zymosan, FACS
  Suppression of neutrophil infiltration, 2 h: 50%
[4]; [11]
  Suppression of monocyte levels, 4 h: 63%
  Suppression of neutrophil infiltration, 4 h: 66%
[4]; time course, 8 pg/mouse i.p. 1 h before zymosan, 8 h after zymosan, FACS
  Suppression of monocyte levels, 8 h: 61%
[4]; time course, 8 pg/mouse i.p. 1 h before zymosan, 24 h after zymosan, FACS
  Suppression of neutrophil infiltration, 24 h: 50%
[4]; time course, 8 pg/mouse i.p. 1 h before zymosan, 48 h after zymosan, FACS
  Suppression of monocyte levels, 48 h: 64%
[4]; time course, 8 pg/mouse i.p. 1 h before zymosan, zymosan alone 1.25 × 10^6
  Peak peritoneal neutrophil number: 0.62 × 10^6 cells

## CC[C@@H](O)/C=C/C=C\C[C@@H](O)/C=C/C=C/C=C\[C@@H](O)CCCC(=O)O [RvE1, resolvin E1]
[3]; 300 ng/mouse i.p. (12 μg/kg)
  Reduction of PMN numbers in peritoneal exudates: up to 25%

B1: RANTES: CC chemokine, positive control in chemotaxis (25 ng/ml; 3 nM) (protein, UniProt P13501 24-91, looked up)
C-C motif chemokine 5: SPYSSDTTPCCFAYIARPLPRAHIKEYFYTSGKCSNPAVVFVTRKNRQVCANPEKKWVREYINSLEMS
[6]
  Migration index: 6 ± 0.59
[2]
  Chemotactic effect in ChemR23 KO MΦs (in words): unaffected

B2: Chemerin: recombinant murine chemerin (R&D Systems), chemotactic protein that binds ChemR23 (protein, UniProt Q9DD06 21-156, looked up)
Retinoic acid receptor …: EPELSETQRRSLQVALEEFHKHPPVQLAFQEIGVDRAEEVLFSAGTFVRLEFKLQQTNCPKKDWKKPECTIKPNGRRRKCLACIKMDPKGKILGRIVHCPILKQGPQDPQELQCIKIAQAGEDPHGYFLPGQFAFS
[1]; [12]
  Induction of IL-10 mRNA expression: 10 fold
  Induction of TGF-β mRNA expression: twofold
[2]
  Chemotactic effect in ChemR23 KO MΦs (in words): completely ablated
[7]
  Calcium flux (in words): induce calcium flux
[8]
  Calcium flux (in words): failed to do so
[9]
  Effect on cell viability (in words): not found to affect cell viability adversely
